Experimental data reported in ChEMBL document CHEMBL1156916, “New fluorinated 1,2,4-benzothiadiazine 1,1-dioxides: discovery of an orally active cognitive enhancer acting through potentiation of the 2-amino-3-(3-hydroxy-5-methylisoxazol-4-yl)propionic acid receptors” (J Med Chem, 2010).
The source made the active and inactive calls. No cut-off for these calls is given here.

Experiments:
Oocyte = assay: Induction of amplitude current in Xenopus laevis oocytes assessed as 2 fold increase in AMPA-induced current by voltage clamp method; assay type: functional
Method in brief: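 Xenopus oocytes injected with poly(A+) mRNA from cortex of 15-day-old male Wistar rats, expressed 3 days at 18 °C. Two-electrode voltage clamp at -60 mV; 10 μM (S)-AMPA applied 30 s every 5 min. Compound given at increasing concentrations 45 s before, during and after AMPA; peak current compared with the same oocyte's control. EC2X is the 2-fold increase; n ≥ 3, mean ± SEM.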

Mus musculus [1] = assay: Toxicity in mouse at 30 mg/kg, ip; conditions: in vivo
Rattus norvegicus [2] = assay: Increase in memory in po dosed Wistar rat by object recognition test; assay type: functional, organism-based
Method in brief: (§1)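 Male Wistar rats (220-330 g), three sessions: 2 min habituation, acquisition with two identical objects, then 3 min recognition with one object replaced by a novel one. Oral compound or vehicle given 1 h before each session. Discrimination index is novel minus familiar exploration time; n = 9-10 per dose; ANOVA plus Dunnett.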

[3] = Dissociation constant, pKa of the compound; assay type: physicochemical
Liver microsomes = assay: Metabolic stability in rat liver microsomes assessed as metabolite degradation after 30 mins at 37 degC by HPLC; assay type: ADME, Microsome; conditions: 0.5 h
Method in brief: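 Phenobarbital-induced rat liver microsomes at 1 mg/mL protein with 200 μM substrate (methanol <1%), 37 °C, NADPH-generating system in pH 7.4 phosphate buffer. Incubated 30 min; T0 samples quenched with organic solvent. Metabolites resolved by RP-HPLC with ESI-MS/MS and identified against synthetic standards.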

Rattus norvegicus [4] = assay: Increase in duration of long term potentiation in dentate gyrus of anesthetized Wistar rat hippocampus at 10 mg/kg, ip measured for 3 hrs; assay type: functional, organism-based; parameters: dose 10 mg/kg
Method in brief: (§2)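 Male Wistar rats (300-400 g) anaesthetized with chloral hydrate 400 mg/kg ip; body temperature held at 36.6-37 °C. Perforant path stimulated, dentate gyrus recorded. After a 60 min baseline, compound or vehicle given ip; tetanus 60 min later (four 400 Hz bursts). Recorded for 3 h; EPSfP amplitude normalized to baseline; two-way ANOVA plus Dunnett.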

Rattus norvegicus [5] = assay: Increase in memory in Wistar rat at 0.03 to 1 mg/kg, po treated 60 mins before test session by object recognition test; assay type: functional, organism-based; method in brief: as §1
Hippocampus [6] = assay: Increase in AMPA-mediated postsynaptic response recorded in rat hippocampus CA1 region assessed as increase in excitatory postsynaptic field potential amplituted at 50 uM; assay type: functional
Method in brief: (§3)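 Rat hippocampal slices, Schaffer collateral stimulation with EPSfPs recorded in CA1; perfusion medium contains 1.2 mM Mg2+. Compound bath-applied for 10 min at successively increasing concentrations, with washout to recovery. Amplitude, area and half-width averaged over five pulses and normalized to five pre-drug responses (100%). Compared with vehicle by two-way ANOVA plus Dunnett.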

Rattus norvegicus [7] = assay: Increase in long term potentiation-evoked EPSfP amplitude in dentate gyrus of anesthetized Wistar rat hippocampus at 3 mg/kg, ip measured for 3 hrs; assay type: functional, organism-based; parameters: dose 3 mg/kg; method in brief: as §2
Hippocampus [8] = assay: Increase in AMPA-mediated postsynaptic response recorded in rat hippocampus CA1 region assessed as increase in excitatory postsynaptic field potential area; assay type: functional, tissue-based; method in brief: as §3
Mus musculus [9] = assay: Toxicity in mouse assessed as hypothermia at 30 mg/kg, po after 1.5 hrs; conditions: in vivo
Hippocampus [10] = assay: Increase in AMPA-mediated postsynaptic response recorded in rat hippocampus CA1 region assessed as increase in excitatory postsynaptic field potential area at 50 uM; assay type: functional; method in brief: as §3
Hippocampus [11] = assay: Increase in AMPA-mediated postsynaptic response recorded in rat hippocampus CA1 region assessed as increase in excitatory postsynaptic field potential half width at 50 uM; assay type: functional; method in brief: as §3
Mus musculus [12] = assay: Toxicity in mouse at 10 to 30 mg/kg, ip by Irwin's test; assay type: organism-based; parameters: dose 10-30 mg/kg, route intraperitoneal; conditions: in vivo

SMILES	EC (Oocyte)	other results
CCN1CNS(=O)(=O)c2cc(OC)ccc21	68 µM	
O=S1(=O)N[C@H]2CCCN2c2ccccc21	25 µM	
O=S1(=O)NCN(CCF)c2ccc(Br)cc21	17 µM	
CCN1CNS(=O)(=O)c2cc(C(F)(F)F)ccc21	>300 µM	
O=S1(=O)NCN(CCF)c2ccc(C(F)(F)F)cc21	>300 µM	
CCN1CNS(=O)(=O)c2cc([N+](=O)[O-])ccc21	16 µM	
O=S1(=O)NCN(CC(F)(F)F)c2ccc(Cl)cc21	19 µM	Activity (Mus musculus [1]): Non-toxic; Activity (Rattus norvegicus [2]): inactive; pKa [3]: 9.01
O=S1(=O)NCN(CCF)c2ccc(Cl)cc21	6.7 µM	Stability (Liver microsomes): Unstable; Activity (Rattus norvegicus [4]): Active; Activity (Rattus norvegicus [5]): Active; Activity (Hippocampus [6]): 23%; Activity (Rattus norvegicus [7]): Active; Activity (Mus musculus [1]): Non-toxic; Activity (Hippocampus [8]): Dose-dependent effect; Activity (Rattus norvegicus [2]): Active; Activity (Mus musculus [9]): Toxic; pKa [3]: 9.35; Activity (Hippocampus [10]): 66%; Activity (Hippocampus [11]): 47%
O=[N+]([O-])c1ccc2c(c1)S(=O)(=O)NCN2CCF	27 µM	pKa [3]: 8.45
O=S1(=O)N=CNc2ccc(Cl)cc21		Activity (Mus musculus [12]): Non-toxic
NS(=O)(=O)c1cc2c(cc1Cl)NC(C1CC3C=CC1C3)NS2(=O)=O (stereo unspecified) [CYCLOTHIAZIDE]	1.7 µM	
O=S1(=O)NCN(CCF)c2ccc(F)cc21	3.6 µM	
Cc1ccc2c(c1)S(=O)(=O)NCN2CCF	47.5 µM	
CCN1CNS(=O)(=O)c2cc(C)ccc21	25 µM	
CCN1CNS(=O)(=O)c2cc(Cl)cnc21	28.3 µM	
O=S1(=O)N=CN(CCF)c2ccc(Cl)cc21		Activity (Mus musculus [12]): Non-toxic
O=S1(=O)NCN(CC(F)F)c2ccc(Cl)cc21	13.5 µM	
O=S1(=O)NCN(CCF)c2ccc(I)cc21	120 µM	
COc1ccc2c(c1)S(=O)(=O)NCN2CCF	71 µM	
CCN1CNS(=O)(=O)c2cc(I)ccc21	95 µM	
CCN1CNS(=O)(=O)c2cc(Br)ccc21	29 µM	
O=[N+]([O-])c1ccc2c(c1)S(=O)(=O)NCN2CC(F)(F)F	55 µM	
O=S1(=O)NCN(CCO)c2ccc(Cl)cc21	54 µM	
CCN1CNS(=O)(=O)c2cc(Cl)ccc21		Stability (Liver microsomes): Unstable; pKa [3]: 9.33
